# Compound activity: PubChem, several laboratories
# Compounds with a hit are over-represented: about 1.7% of the library has one in this group of screens.
# Scp-1 inhibitor = inhibitors of human Scp-1 phosphatase; 340,000 tested, 0.88% active; inhibition, % at 20 µM; Q9GZU7; Recombinant Scp1, phosphopeptide, malachite green phosphate absorbance; AID 493091;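 active means inhibition above about 50% at 20 µM, limit read from the data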;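 further: plate controls were DMSO wells with enzyme for no effect and wells lacking enzyme for full effect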
#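 Test system – truncated SCP-1 phosphatase (76-261aa) · Reagent – Phosphorylated 17-residue peptide substrate · Incubation – 45 min room-temperature reaction, 5 min colour, 30 min stabiliser · Detection – colorimetric phosphate reagent with accelerator and stabiliser, absorbance at 630 nm · Measure – % inhibition at 20 µM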
# STEP block = blocks human striatal-enriched tyrosine phosphatase; P54829; recombinant STEP, OMFP fluorogenic substrate, fluorescence; inhibition, % at 20 µM; 360,000 tested, 0.25% active; AID 588621;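 active means inhibition at 20 µM, scaled per plate between control wells, above about 37%, limit read from the data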;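 further: 0% = DMSO with enzyme and substrate and 100% = substrate only without enzyme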
# Target sequence (P54829 whole entry, looked up): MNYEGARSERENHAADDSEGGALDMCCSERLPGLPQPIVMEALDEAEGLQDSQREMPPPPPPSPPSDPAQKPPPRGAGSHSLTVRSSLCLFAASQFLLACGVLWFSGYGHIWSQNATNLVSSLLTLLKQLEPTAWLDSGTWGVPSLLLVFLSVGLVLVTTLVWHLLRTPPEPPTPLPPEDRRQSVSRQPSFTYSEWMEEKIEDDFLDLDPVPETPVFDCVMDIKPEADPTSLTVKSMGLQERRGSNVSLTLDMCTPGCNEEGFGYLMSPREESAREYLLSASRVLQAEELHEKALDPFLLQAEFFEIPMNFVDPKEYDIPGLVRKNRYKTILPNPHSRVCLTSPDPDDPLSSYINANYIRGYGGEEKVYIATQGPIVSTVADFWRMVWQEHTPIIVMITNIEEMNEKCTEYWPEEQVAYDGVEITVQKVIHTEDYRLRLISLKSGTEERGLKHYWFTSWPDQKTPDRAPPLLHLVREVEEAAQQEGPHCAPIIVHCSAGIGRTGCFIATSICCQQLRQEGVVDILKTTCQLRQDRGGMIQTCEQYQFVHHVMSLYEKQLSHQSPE
#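 Assay system: isolated STEP enzyme / Timing: 20 min at room temperature, dark / Doses: 20 µM, 1% DMSO / Technique: fluorescence intensity, excitation 480 nm, emission 540 nm / Reagent: fluorogenic phosphatase substrate OMFP at 25 µM final / Measure: percent inhibition scaled to no-enzyme and uninhibited-enzyme controls, plate-pattern corrected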
# DSG3 Ab inh = human desmoglein-3 autoantibody binding inhibition; P32926; DSG3-coupled beads, scFv-anti-DSG3-GFP binding, flow cytometry; hits give low values; binding (percent of control), % at 10 µM; 310,000 tested, 0.48% active; AID 588358;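 active means binding more than 3 SD below its plate's average and above zero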;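 further: hits lower antibody fragment binding to DSG3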
# SUMO1 PPI mod = SUMO1-SIM interaction modulation. AID 602429. inhibition, % at 20 µM. SUMO1 binding to a labelled peptide, TR-FRET, 1 h. 360,000 tested, 0.33% active. P63165; in the data active means inhibition above about 37%
# Target sequence (P63165 whole entry, looked up): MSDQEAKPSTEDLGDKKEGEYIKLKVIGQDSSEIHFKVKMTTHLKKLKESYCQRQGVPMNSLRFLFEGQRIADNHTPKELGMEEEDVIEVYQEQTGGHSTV
# LMPTP block = LMPTP (human) inhibition. AID 651560. 360,000 tested, 0.22% active. inhibition, % at 20 µM. recombinant LMPTP-A, OMFP fluorogenic substrate, fluorescence intensity;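 active means compounds that cut the enzyme signal by at least half of the control window in the single-dose screen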;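 further: plate controls were DMSO wells with enzyme plus substrate for no effect and substrate without enzyme for full effect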
#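 Test system – LMPTP-A phosphatase enzyme · Quantity – 0.625 nM LMPTP-A final · Reagent – OMFP substrate, 400 µM final · Dosing – one test concentration per compound, 20 µM, with 3% DMSO overall · Timing – 50 min enzyme reaction at room temperature, protected from light · Detection – fluorescence intensity · Controls – substrate-only low control, DMSO enzyme-plus-substrate high control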
# Scp1 confirm = Scp-1 (human) inhibition, single-dose confirmed. shares compounds with Scp-1 inhibitor. recombinant SCP-1 catalytic domain, phosphate release, malachite green absorbance. inhibition, % at 20 µM. 2,500 tested, 61% active. AID 540281;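 further: plate controls were DMSO with enzyme for no effect and buffer wells lacking enzyme for full effect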
# MG interference = interferes with malachite green readout, flagging false Scp-1 hits; shares compounds with Scp-1 inhibitor; apparent inhibition (interference), % at 20 µM; AID 540313; 2,500 tested, under 10 active; Colorimetric interference counterscreen, malachite green absorbance 630 nm;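 further: compounds added after enzyme reaction finished so only phosphate colour detection is probed; plate controls were DMSO wells with completed Scp-1 reaction for no effect and substrate wells lacking enzyme for full effect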
# Scp-1 Tm shift = Scp-1 (human) binding by thermal shift | shares compounds with Scp-1 inhibitor | thermal shift relative to vanadate control, % at 40 µM | Recombinant SCP1, Sypro Orange thermal shift Tm | 1,500 tested, 25% active;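 active means substances whose mean melting-temperature shift, as a percentage of the reference inhibitor's shift, reaches about 5.3%, limit read from the data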;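 further: 0% = Tm of DMSO wells and 100% = Tm with sodium orthovanadate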
# Numbers without * were called inactive; . = not tested or not shown.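 How the source made its calls, unless noted: active means inhibition of at least 30% at 20 µM; inactive means the rest.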
SMILES,Scp-1 inhibitor,STEP block,DSG3 Ab inh,SUMO1 PPI mod,LMPTP block,Scp1 confirm,MG interference,Scp-1 Tm shift
O=C(CN1C(=O)NC2(CCCCC2)C1=O)NCC(=O)Nc1ccc(F)c(F)c1,-2,-1,92,0,-2,-12,-15,.
COc1cc(/C=C(\C#N)C(=O)NCc2ccccc2)ccc1OCc1ccc(C(=O)O)cc1,2,-1,95,-10,0,.,.,.
Cn1cc(Cl)c(C(=O)Nc2cccc(Cl)c2Cl)n1,72*,-1,98,3,16,76*,-14,-1
Cc1ccc(C(=O)N/N=C\C=C\c2ccc(Br)cc2)cn1,72*,6,87,-19,1,48*,-6,-16
CC(=O)Nc1ccc(S(=O)(=O)N[C@@H](C)C(=O)OCc2ccc(Cl)cc2)cc1,-8,-2,112,2,1,.,.,.
CCCCn1c(N)c(N(CCC(C)C)C(=O)C2CC(=O)N(Cc3ccc(C)cc3)C2)c(=O)[nH]c1=O (stereo not given),-6,-3,99,9,0,.,.,.
CC1CCN(C(=O)CCc2ccc(S(=O)(=O)NC(C)C)cc2)CC1,67*,-3,104,-2,-1,-23,-21,.
CSc1ccccc1NC(=O)c1ccc(N2CC3CC(C2)c2cccc(=O)n2C3)c(NC(=O)c2cccnc2)c1 (stereo not given),6,-2,99,-1,0,.,.,.
CCCNC(=O)COC(=O)/C=C/c1ccco1,12,0,86,-12,0,.,.,.
CC(NS(=O)(=O)c1ccc(Br)s1)c1ccccc1 (stereo not given),-7,8,101,-4,2,.,.,.
O=C(Nc1cccc([N+](=O)[O-])c1)c1cnccn1,58*,4,99,-9,3,56*,-17,6.4*
CCOC(=O)CC1(C)OCC(C[N+]2(C)CCCCC2)O1 (stereo not given),93*,1,99,9,-1,93*,-5,-20
COc1ccc(S(=O)(=O)N2CCN(CC(=O)Nc3ccccc3Cl)CC2)cc1,-5,4,107,2,0,.,.,.
CCOC(=O)C1=C(C)NC(C)=C(C(=O)OCC)C1c1ccc(Br)o1,-10,10,96,3,3,.,.,.
CC(Nc1cc(N2CCN(C(=O)C(C)(C)C)CC2)ccc1[N+](=O)[O-])c1ccccc1 (stereo not given),53*,3,102,-19,6,-21,-24,.
O=C(Nc1ccc(S(=O)(=O)NC2=NCCCCC2)cc1)c1cccc(S(=O)(=O)N2CCOCC2)c1,50*,-6,87,8,57*,-1,-5,.
Cc1nnc(NC(=O)c2cc(-c3ccco3)nc3ccccc23)s1,.,21,103,25,27,.,.,.
Cn1nnnc1SCC(=O)Nc1cc(S(=O)(=O)N2CCCCC2)ccc1Cl,-4,3,91,5,0,.,.,.
COc1ccc(S(=O)(=O)Nc2ccc3c(c2)C(=O)N([C@H](C)CO)C[C@H](C)[C@@H](CN(C)S(=O)(=O)c2ccc(OC)cc2)O3)cc1,66*,1,97,2,-1,14,2,.
CCOC(=O)c1c(NC(=O)C2C3C=CC(C3)C2(C)C(=O)O)sc2c1CCCC2 (stereo not given),53*,10,81,25,1,56*,-8,-19
Cc1ccc([N+](=O)[O-])cc1N=Nc1c(C)[nH]n(C(N)=S)c1=O,-7,1,98,-23,0,.,.,.
CN(C(=O)CSc1nc2ccccc2c(=O)n1-c1ccccc1Cl)C1CCS(=O)(=O)C1 (stereo not given),-10,2,94,-1,0,.,.,.
O=C(NNC(=O)c1cc2cc(OC(F)(F)F)ccc2[nH]1)c1cccc(C(F)(F)F)c1,-15,-1,101,1,-14,.,.,.
COc1ccccc1C=NN1C(=O)CSC1=S,0,-2,100,-3,0,.,.,.
COc1ccc(NC(=O)c2cccs2)cc1,4,1,97,-1,1,.,.,.
SMILES,Scp-1 inhibitor,STEP block,DSG3 Ab inh,SUMO1 PPI mod,LMPTP block,Scp1 confirm,MG interference,Scp-1 Tm shift
CC(=O)Nc1nnc(SCC(=O)Nc2ccc3c(c2)OCCO3)s1,-5,0,112,1,-1,.,.,.
CC(C)N1CCc2c(sc(NC(=O)c3ccc(S(=O)(=O)N4CCCCC4C)cc3)c2C(N)=O)C1 (stereo not given),-6,1,92,-9,1,.,.,.
CCn1nnc(NC(=O)CSc2ccc(Cl)cc2)n1,51*,-1,97,4,6,72*,-6,3
CC(C)C(NC(=O)c1ccccc1)C(=O)N/N=C\c1ccco1 (stereo not given),-2,-1,.,-4,-1,.,.,.
COc1ccc2nc(C)cc(SCC(=O)N/N=C/c3cccc4ccccc34)c2c1,-11,3,94,1,26,.,.,.
N#C/C(=C\c1c(N2CCN(Cc3ccccc3)CC2)nc2ccccn2c1=O)S(=O)(=O)c1ccccc1,4,0,108,-13,4,.,.,.
C=C(C)C(=O)Nc1cccc(C2=NOC3(C2)C[C@H](C(N)=O)N(C(=O)COc2ccc(Cl)cc2)C3)c1 (stereo not given in full),72*,5,108,104*,1,75*,2,-8
O=C(CSc1nc2c(sc3ccccc32)c(=O)n1CCCN1CCCC1)NCc1ccco1,-11,-3,114,-2,15,.,.,.
CC(=O)C1=C(C)NC(SCC(=O)c2ccc(Cl)cc2)=C(C#N)C1c1ccco1 (stereo not given),-7,3,96,-8,1,.,.,.
CCN(CC)C(=O)COc1ccc2oc(-c3ccco3)cc(=O)c2c1,74*,4,85,-13,3,49*,-4,-1
CCCCNC(=O)c1ccc2nc(-c3ccco3)c(-c3ccco3)nc2c1,53*,3,95,40*,48,51*,-6,13*
CCn1ncc(Br)c1C(=O)NC(C)c1ccccc1 (stereo not given),81*,-19,.,3,-1,-1,-5,.
N#C/C(=C/c1ccc(-c2ccccc2[N+](=O)[O-])o1)C(N)=O,-1,-2,98,-11,-1,.,.,.
Cc1cc(C(=O)COC(=O)c2cc(Cl)c(O)c(Cl)c2)c(C)n1C,55*,3,97,34,5,36*,-14,9.4*
O=C(N/N=C/c1cc2c(cc1[N+](=O)[O-])OCO2)c1ccccn1,7,3,74,-14,0,.,.,.
O=C(Nc1ccccc1)N1CCCC2CCCCC21 (stereo not given),1,-5,102,-5,-2,.,.,.
CC(=O)N1CCc2cc(S(=O)(=O)NCCC(=O)NCCc3ccc(Cl)cc3)ccc21,-5,-2,104,3,-1,.,.,.
Cc1ccccc1/C=C/c1cccc[n+]1C,93*,-1,124,-9,-1,-23,-20,.
